Results: ChEMBL document CHEMBL5113474, “Triazole-substituted phenylboronic acids as tunable lead inhibitors of KPC-2 antibiotic resistance” (Eur J Med Chem, 2022)
Converted amounts (≈) assume the structure as drawn.

Key:
[1] = tested on: Bacteria; experiment: Inhibition of bacterial beta-lactamase KPC-2 expressed in Escherichia coli BL21 (DE3) using nitrocefin as substrate at 1 uM by spectrophotometric analysis relative to control
How it was run: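 Purified recombinant KPC-2 tested against the chromogenic β-lactam nitrocefin at 1 µM inhibitor. Hydrolysis was followed as the rise in absorbance at 482 nm (ε482 = 17,400 M-1 cm-1). Activity is expressed as percent inhibition relative to an uninhibited control.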

[2] = tested on: Escherichia coli; assay type: functional, BL21 (DE3); conditions: time 16-18 hrs
[3] = Cytotoxicity against HEK293 cells assessed as cell viability at 5 to 50 ug/ml incubated for 24 hrs by MTT assay relative to control; conditions: human, at 5 to 50 µg/mL
[4] = Cytotoxicity against HEK293 cells assessed as cell viability at 5 to 50 ug/ml incubated for 24 hrs in presence of cefotaxime by MTT assay relative to control; conditions: human, at 5 to 50 µg/mL
[5] = Inhibition of bacterial beta-lactamase KPC-2 expressed in Escherichia coli BL21 (DE3) using nitrocefin as substrate assessed as inhibition constant by Cheng-Prusoff equation analysis; design: species or system Bacteria
[6] = tested on: Escherichia coli; experiment: microbe, parasite or virus in culture; assay type: functional; conditions: BL21 (DE3), dose 50 µg/ml, time 16-20 hrs
[7] = tested on: Escherichia coli; experiment: microbe, parasite or virus in culture; assay type: functional; conditions: BL21 (DE3), dose 5 µg/ml, time 16-20 hrs
[8] = tested on: Escherichia coli; experiment: microbe, parasite or virus in culture; assay type: functional; conditions: BL21 (DE3), dose 50 µg/ml, time 16-20 hrs; remark: listed apart in the source
[9] = physchem; conditions: 0.1 M phosphate buffer, pH 4.3
[10] = tested on: Escherichia coli; experiment: Antibacterial activity against Escherichia coli NCTC10418; assay type: functional
[11] = tested on: Escherichia coli; experiment: microbe, parasite or virus in culture; assay type: functional; conditions: BL21 (DE3), dose 5 µg/ml, time 16-20 hrs; remark: listed apart in the source
[12] = tested on: Escherichia coli; experiment: Potentiation of cefotaxime induced antibacterial activity against Escherichia coli expressing CMY-4/TEM-1 assessed as cefotaxime MIC at 5 ug/ml incubated for 16 to 20 hrs by microdilution method; assay type: functional; conditions: dose 5 µg/ml, time 16-20 hrs
How it was run: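 Cefotaxime MIC re-measured with the boronic acid inhibitor held at a fixed 5 μg/mL, lowered from an earlier 50 μg/ml fixed-dose combination; MICs interpreted against CLSI susceptibility categories.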

| Compound | inhibition [1] | inhibition zone (IZ) [2] | viability at 24 h [3] | viability at 24 h [4] | Ki [5] | MIC [6] | MIC [7] | MIC [8] | pKa at 100 µM [9] | MIC [10] | MIC [11] | MIC [12] |
| --- | --- | --- | --- | --- | --- | --- | --- | --- | --- | --- | --- | --- |
| O=C(Nc1cccc(B(O)O)c1)c1ccc2sccc2c1 | 10.2% | 26.1 mm |  |  |  |  |  |  |  |  |  |  |
| O=C(Nc1cccc(B(O)O)c1)c1ccccc1 | 40% | 25.2 mm | > 80% | > 80% |  |  |  |  |  |  |  |  |
| O=C(Nc1cccc(B(O)O)c1)c1cccs1 | 2% | 26 mm | > 80% | > 80% | 2.9 µM |  |  |  |  |  |  |  |
| OB(O)c1ccc(Cn2cc(-c3ccccn3)nn2)cc1 | 47% | 27.4 mm | > 80% | > 80% |  |  |  |  |  |  |  |  |
| [N-]=[N+]=NCc1ccc(F)c(B(O)O)c1 | 40% | 29 mm |  |  | 0.41 µM | ≤ 0.06 µg/mL | ≤ 0.06 µg/mL | ≤ 0.06 µg/mL | 7.22 | > 64 µg/mL | 0.5 µg/mL (≈ 2.56 µM) |  |
| OB(O)c1ccc(Cn2cc(-c3ccccc3)nn2)cc1 | 55% | 25.5 mm | > 80% | > 80% | 0.323 µM |  |  |  |  |  |  |  |
| O=C(Nc1cccc(B(O)O)c1)c1cc2ccccc2s1 | 8.6% | 28.4 mm | > 80% | > 80% |  |  |  |  |  |  |  |  |
| O=C(O)c1cn(-c2cccc(B(O)O)c2)nn1 | 0.3% | 32.9 mm | > 80% | > 80% |  |  |  |  |  |  |  |  |
| OB(O)c1cccc(-n2cc(C3CC3)nn2)c1 | 47% | 31.5 mm | > 80% | > 80% | 0.44 µM |  |  |  |  |  |  |  |
| OB(O)c1ccc(-c2ccccc2)cc1 [BIPHENYLBORONIC ACID] |  | 32.2 mm |  |  |  |  |  |  |  |  |  |  |
| [N-]=[N+]=Nc1cc(F)c(F)c(B(O)O)c1 |  | 16.8 mm |  |  | 27.2 µM |  |  |  | 6.04 |  |  |  |
| [N-]=[N+]=NCc1cccc(B(O)O)c1 | 30% | 30 mm | > 80% | > 80% | 0.83 µM |  | ≤ 0.06 µg/mL |  |  | > 64 µg/mL | 0.12 µg/mL (≈ 0.678 µM) |  |
| O=[N+]([O-])c1cc(NCc2ccccc2)cc(B(O)O)c1 |  | 20.9 mm |  |  |  |  |  |  |  |  |  |  |
| [N-]=[N+]=NCc1ccc(B(O)O)cc1 |  |  | > 80% | > 80% | 0.493 µM |  |  |  |  |  |  |  |
| COc1ccc(-c2cn(Cc3ccc(B(O)O)cc3)nn2)cc1 | 59% | 22.6 mm |  |  | 0.227 µM |  |  |  |  |  |  |  |
| OB(O)c1cccc(-c2ccccc2)c1 |  | 29.7 mm |  |  |  |  |  |  |  |  |  |  |
| O=C(O)c1cn(Cc2cccc(B(O)O)c2)nn1 | 10% | 21.4 mm | > 80% | > 80% | 1.02 µM | 2 µg/mL (≈ 8.1 µM) | 2 µg/mL (≈ 8.1 µM) | 0.12 µg/mL (≈ 0.486 µM) |  | > 64 µg/mL | 4 µg/mL (≈ 16.2 µM) |  |
| OB(O)c1ccc(Cn2cc(-c3cccs3)nn2)cc1 | 45% | 27.5 mm |  |  | 0.275 µM |  |  |  |  |  |  |  |
| O=C(Nc1cccc(B(O)O)c1)c1ccsc1 | 28% | 29 mm | > 80% | > 80% | 0.87 µM | 2 µg/mL (≈ 8.09 µM) | 0.12 µg/mL (≈ 0.486 µM) | 0.12 µg/mL (≈ 0.486 µM) |  | > 64 µg/mL | 4 µg/mL (≈ 16.2 µM) |  |
| Nc1cc(F)c(F)c(B(O)O)c1 |  | 25.5 mm |  |  |  |  |  |  |  |  |  |  |
| OB(O)c1cccc(Cn2cc(-c3cccnc3)nn2)c1 | 54% | 25.9 mm | > 80% | > 80% | 0.48 µM |  |  |  |  |  |  |  |
| COc1ccc(B(O)O)c(-n2cccn2)c1 |  | 21.7 mm |  |  |  |  |  |  |  |  |  |  |
| [N-]=[N+]=Nc1cccc(B(O)O)c1 | 34% | 31.3 mm |  |  | 0.45 µM |  | ≤ 0.06 µg/mL | ≤ 0.06 µg/mL | 8.27 | > 64 µg/mL | 0.25 µg/mL (≈ 1.53 µM) | 1 µg/mL |
| OB(O)c1cc(Cn2cc(-c3ccsc3)nn2)ccc1F | 53% | 29.9 mm |  |  | 0.24 µM | ≤ 0.06 µg/mL | ≤ 0.06 µg/mL | ≤ 0.06 µg/mL | 10 | > 64 µg/mL | ≤ 0.06 µg/mL |  |
| CCC(=O)Nc1cccc(B(O)O)c1 | 16% | 25.2 mm | > 80% | > 80% |  |  |  |  |  |  |  |  |
